Experimental findings from ChEMBL document CHEMBL1144553, “alpha-Biphenylsulfonylamino 2-methylpropyl phosphonates: enantioselective synthesis and selective inhibition of MMPs” (Bioorg Med Chem, 2007) are described below.

SMILES strings stand for the structures. pIC50: −log10 of the molar value.

The target in one assay is Neutrophil collagenase (Homo sapiens, UniProt P22894). Description: Inhibition of MMP8.
For the next assay, the target named is T1, Interstitial collagenase (Homo sapiens, UniProt P03956).
T1 sequence (P03956 whole entry): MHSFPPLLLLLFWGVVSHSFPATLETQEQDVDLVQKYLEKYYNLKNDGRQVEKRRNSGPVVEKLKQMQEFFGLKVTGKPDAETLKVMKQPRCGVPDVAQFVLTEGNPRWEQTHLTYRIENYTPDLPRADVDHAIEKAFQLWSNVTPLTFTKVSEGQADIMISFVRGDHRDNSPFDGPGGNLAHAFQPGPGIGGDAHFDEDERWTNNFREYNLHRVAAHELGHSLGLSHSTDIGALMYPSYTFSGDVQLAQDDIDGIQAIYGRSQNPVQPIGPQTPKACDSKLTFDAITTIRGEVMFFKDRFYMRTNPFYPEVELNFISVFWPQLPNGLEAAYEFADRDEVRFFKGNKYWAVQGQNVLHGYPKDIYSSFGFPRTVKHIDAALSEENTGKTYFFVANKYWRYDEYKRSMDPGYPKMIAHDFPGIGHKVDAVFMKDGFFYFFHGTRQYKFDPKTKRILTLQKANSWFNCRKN
Description: Inhibition of MMP1. In outline:
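Pro-MMP-1 from a commercial source, activated with APMA (2 mM, 1 h, 37 °C). Enzyme at 0.20 nM final was preincubated 4 h at 25 °C with inhibitor at seven concentrations in Tris 50 mM pH 7.5, NaCl, CaCl2, Brij 35 and 1% DMSO. Mca-Lys-Pro-Leu-Gly-Leu-Dpa-Ala-Arg-NH2 was added and fluorescence (ex 325/em 400 nm) read every 15 s for 20 min, in triplicate. IC50 from Vi/Vo = 1/(1+[I]/IC50).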

Another assay deals with T2, Matrilysin (Homo sapiens, UniProt P09237).
T2 sequence (P09237 whole entry): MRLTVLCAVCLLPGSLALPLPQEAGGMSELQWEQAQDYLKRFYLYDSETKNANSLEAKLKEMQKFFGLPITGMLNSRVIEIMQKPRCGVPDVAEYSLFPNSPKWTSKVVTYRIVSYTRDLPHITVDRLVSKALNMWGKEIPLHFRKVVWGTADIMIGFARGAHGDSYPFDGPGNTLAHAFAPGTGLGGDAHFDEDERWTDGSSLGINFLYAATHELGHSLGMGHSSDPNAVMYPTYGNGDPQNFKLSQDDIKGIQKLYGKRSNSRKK
The assay is described as follows: Inhibition of MMP7. In outline:
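Pro-MMP-7 from a commercial source, activated with APMA (1 mM, 1 h, 37 °C) and used at 2.4 nM final. It was preincubated 4 h at 25 °C with inhibitor at seven concentrations in Tris pH 7.5 buffer (CaCl2, Brij 35, 1% DMSO). Mca-Lys-Pro-Leu-Gly-Leu-Dpa-Ala-Arg-NH2 cleavage was monitored fluorimetrically (ex 325/em 400 nm) every 15 s for 20 min, in triplicate. IC50 via Vi/Vo = 1/(1+[I]/IC50).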

For assay [1], the target named is T3, Stromelysin-1 (Homo sapiens, UniProt P08254). The assay is described as follows: Inhibition of MMP3. In outline:
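Purchased MMP-3 at 1 nM final was preincubated with inhibitor (seven concentrations) for 4 h at 25 °C in Tris pH 7.5 assay buffer containing CaCl2, Brij 35 and 1% DMSO. Substrate was Mca-Arg-Pro-Lys-Pro-Val-Glu-Nva-Trp-Arg-Lys(Dnp)-NH2, with fluorescence (ex 325/em 400 nm) read every 15 s over 20 min, in triplicate. IC50 from initial velocities via Vi/Vo = 1/(1+[I]/IC50).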
Target sequence in this assay (P08254 whole entry): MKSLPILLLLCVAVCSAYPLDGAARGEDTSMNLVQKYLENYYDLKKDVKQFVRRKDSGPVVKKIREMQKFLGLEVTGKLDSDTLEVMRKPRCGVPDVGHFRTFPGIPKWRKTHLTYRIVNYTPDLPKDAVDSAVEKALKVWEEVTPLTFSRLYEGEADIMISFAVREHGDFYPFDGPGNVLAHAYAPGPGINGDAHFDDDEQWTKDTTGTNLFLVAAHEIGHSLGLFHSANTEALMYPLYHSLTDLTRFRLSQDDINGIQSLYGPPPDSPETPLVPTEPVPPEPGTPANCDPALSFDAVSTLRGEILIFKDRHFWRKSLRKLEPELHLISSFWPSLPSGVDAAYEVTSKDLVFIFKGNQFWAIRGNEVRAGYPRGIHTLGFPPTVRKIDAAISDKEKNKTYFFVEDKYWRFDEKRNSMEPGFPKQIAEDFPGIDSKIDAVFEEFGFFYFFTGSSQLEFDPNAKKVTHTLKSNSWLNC

Assay [2] concerns the target 72 kDa type IV collagenase (Homo sapiens, UniProt P08253). The assay is described as follows: Inhibition of human recombinant MMP2 expressed in mouse myeloma cells. Type of assay: cell-based. Put shortly: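 Recombinant human pro-MMP-2 from transfected mouse myeloma cells, activated with APMA (2 mM, 1 h, 37 °C) and used at 2.9 nM final. It was preincubated 4 h at 25 °C with inhibitor (seven concentrations) in Tris 50 mM pH 7.5 buffer with 1% DMSO. Mca-Lys-Pro-Leu-Gly-Leu-Dpa-Ala-Arg-NH2 fluorescence (ex 325/em 400 nm) was read every 15 s for 20 min, in triplicate. IC50 from Vi/Vo = 1/(1+[I]/IC50).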

Assay [3] concerns the target T4, Collagenase 3 (Homo sapiens, UniProt P45452). The assay is described as follows: Inhibition of MMP13. Put shortly: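 Purchased pro-MMP-13 was APMA-activated (1 mM, 0.5 h, 37 °C) and used at 0.66 nM final. It was preincubated with inhibitor (seven concentrations) for 4 h at 25 °C in Tris pH 7.5 buffer with CaCl2, Brij 35 and 1% DMSO. Cleavage of Mca-Lys-Pro-Leu-Gly-Leu-Dpa-Ala-Arg-NH2 was followed by fluorescence (ex 325/em 400 nm) every 15 s for 20 min, in triplicate. IC50 fitted to Vi/Vo = 1/(1+[I]/IC50).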

Assay [4] has as its target T5, Matrix metalloproteinase-14 (Homo sapiens, UniProt P50281). The assay is described as follows: Inhibition of MMP14. In outline: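 Commercial MMP-14 at 1 nM final, preincubated 4 h at 25 °C with inhibitor at seven concentrations in Tris 50 mM pH 7.5/NaCl/CaCl2/Brij 35 buffer with 1% DMSO. Read-out was fluorogenic substrate Mca-Lys-Pro-Leu-Gly-Leu-Dpa-Ala-Arg-NH2 hydrolysis (ex 325, em 400 nm), recorded every 15 s for 20 min, in triplicate. IC50 from Vi/Vo = 1/(1+[I]/IC50).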

Assay [5] concerns the target T6, Matrix metalloproteinase-9 (Homo sapiens, UniProt P14780). Description: Inhibition of human recombinant MMP9 expressed in mouse myeloma cells. Type of assay: cell-based. In outline: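 Human pro-MMP-9 expressed in transfected mouse myeloma cells, APMA-activated (1 mM, 1 h, 37 °C) and used at 2.7 nM final. Preincubated 4 h at 25 °C with inhibitor at seven concentrations in Tris pH 7.5/CaCl2/Brij 35 buffer with 1% DMSO. Fluorogenic Mca-Lys-Pro-Leu-Gly-Leu-Dpa-Ala-Arg-NH2 hydrolysis (ex 325/em 400 nm) was read every 15 s for 20 min, in triplicate. IC50 via Vi/Vo = 1/(1+[I]/IC50).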

Assay [6] deals with T3, Stromelysin-1. The assay is described as follows: Inhibition of MMP3 at 100 uM.
Target sequence in this assay (P08254 100-477 limits assumed): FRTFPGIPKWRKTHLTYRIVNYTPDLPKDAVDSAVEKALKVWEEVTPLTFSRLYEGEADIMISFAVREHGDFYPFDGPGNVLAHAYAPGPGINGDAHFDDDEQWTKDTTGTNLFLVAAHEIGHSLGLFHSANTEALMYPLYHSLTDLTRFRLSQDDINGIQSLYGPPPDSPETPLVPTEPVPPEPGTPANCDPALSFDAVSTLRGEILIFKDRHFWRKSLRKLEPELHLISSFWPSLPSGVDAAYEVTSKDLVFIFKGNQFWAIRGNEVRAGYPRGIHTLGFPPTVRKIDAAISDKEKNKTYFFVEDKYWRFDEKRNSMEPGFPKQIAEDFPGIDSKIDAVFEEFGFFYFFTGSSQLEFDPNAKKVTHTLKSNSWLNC
The target in assay [7] is T7, Interstitial collagenase (Homo sapiens) (UniProt P03956).
T7 sequence (whole entry): T1 sequence (P03956 whole entry)
Description: Inhibition of human recombinant MMP1 at 100 uM.

For assay [8], the target named is T4, Collagenase 3. Description: Inhibition of MMP13 at 100 uM.
For assay [9], the target named is T8, Matrilysin (Homo sapiens) (UniProt P09237).
T8 sequence (whole entry): T2 sequence (P09237 whole entry)
The assay is described as follows: Inhibition of MMP7 at 100 uM.

For assay [10], the target named is T5, Matrix metalloproteinase-14. As to conditions: 100 uM.
For assay [11], the target named is T6, Matrix metalloproteinase-9. The assay is described as follows: Inhibition of human recombinant MMP9 expressed in mouse myeloma cells at 100 uM. Type of assay: cell-based.

T6 sequence (P14780 whole entry): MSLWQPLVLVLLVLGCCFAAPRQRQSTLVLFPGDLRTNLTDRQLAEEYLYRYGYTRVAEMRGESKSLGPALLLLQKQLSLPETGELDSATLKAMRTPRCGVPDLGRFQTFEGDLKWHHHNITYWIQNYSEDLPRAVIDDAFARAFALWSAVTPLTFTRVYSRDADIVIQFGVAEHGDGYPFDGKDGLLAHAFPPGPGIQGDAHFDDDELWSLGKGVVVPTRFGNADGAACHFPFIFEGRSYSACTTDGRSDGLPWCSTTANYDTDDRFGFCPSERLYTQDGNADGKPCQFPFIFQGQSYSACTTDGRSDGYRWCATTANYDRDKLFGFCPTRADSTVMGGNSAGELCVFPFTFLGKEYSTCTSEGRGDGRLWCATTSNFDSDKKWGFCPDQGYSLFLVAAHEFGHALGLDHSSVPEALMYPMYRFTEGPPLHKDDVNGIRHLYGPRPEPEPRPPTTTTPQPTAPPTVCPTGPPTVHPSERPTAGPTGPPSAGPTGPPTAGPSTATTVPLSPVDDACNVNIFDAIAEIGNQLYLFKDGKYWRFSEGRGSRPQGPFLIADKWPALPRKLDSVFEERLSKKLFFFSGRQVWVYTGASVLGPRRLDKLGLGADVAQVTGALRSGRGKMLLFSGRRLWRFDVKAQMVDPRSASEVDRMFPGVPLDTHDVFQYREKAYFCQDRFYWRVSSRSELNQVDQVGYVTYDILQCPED
Sequence of Neutrophil collagenase (P22894 whole entry): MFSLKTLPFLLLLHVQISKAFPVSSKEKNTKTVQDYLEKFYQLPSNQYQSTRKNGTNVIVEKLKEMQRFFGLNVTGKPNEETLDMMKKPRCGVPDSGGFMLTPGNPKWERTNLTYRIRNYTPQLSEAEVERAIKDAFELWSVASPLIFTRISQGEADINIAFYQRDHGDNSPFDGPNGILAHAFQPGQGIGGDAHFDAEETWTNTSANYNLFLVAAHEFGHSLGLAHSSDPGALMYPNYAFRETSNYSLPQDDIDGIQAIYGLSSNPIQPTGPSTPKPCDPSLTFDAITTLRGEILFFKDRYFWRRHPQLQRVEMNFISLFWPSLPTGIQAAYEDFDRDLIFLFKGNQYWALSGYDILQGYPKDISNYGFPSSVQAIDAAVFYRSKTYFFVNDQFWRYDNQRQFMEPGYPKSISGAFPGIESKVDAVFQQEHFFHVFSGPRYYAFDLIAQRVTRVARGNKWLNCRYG
Sequence of 72 kDa type IV collagenase (P08253 whole entry): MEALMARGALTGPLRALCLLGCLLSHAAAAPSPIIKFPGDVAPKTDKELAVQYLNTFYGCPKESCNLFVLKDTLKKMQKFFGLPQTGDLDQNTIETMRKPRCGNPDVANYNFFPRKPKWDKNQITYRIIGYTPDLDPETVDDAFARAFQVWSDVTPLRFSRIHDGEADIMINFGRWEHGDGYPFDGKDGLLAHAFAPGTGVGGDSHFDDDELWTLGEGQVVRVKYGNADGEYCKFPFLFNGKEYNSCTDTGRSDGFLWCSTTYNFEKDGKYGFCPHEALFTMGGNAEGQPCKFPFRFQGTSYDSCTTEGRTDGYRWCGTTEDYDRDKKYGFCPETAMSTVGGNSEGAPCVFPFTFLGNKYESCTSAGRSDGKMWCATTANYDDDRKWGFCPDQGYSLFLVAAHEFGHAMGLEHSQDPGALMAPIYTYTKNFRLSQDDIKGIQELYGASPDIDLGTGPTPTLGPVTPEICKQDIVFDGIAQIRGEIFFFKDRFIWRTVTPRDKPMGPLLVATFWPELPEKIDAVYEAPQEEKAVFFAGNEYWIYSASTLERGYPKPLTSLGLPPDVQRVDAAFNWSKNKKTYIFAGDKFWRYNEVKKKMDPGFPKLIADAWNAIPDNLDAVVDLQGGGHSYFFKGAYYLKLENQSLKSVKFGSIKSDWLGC

Consider `Cc1ccc(-c2ccc(S(=O)(=O)N[C@@H](C(C)C)P(=O)(O)O)cc2)cc1`, for which the pIC50 on Neutrophil collagenase is 9.41; at Interstitial collagenase, 7.01; against Matrilysin, 6.82; on Stromelysin-1 [1], 7.35; in assay [2] it was 8.64; at Collagenase 3 [3], 8.48. The values for the pIC50 in assay [4] and in [5] were 7.96 and 8.39, respectively.

`CC(C)[C@H](NS(=O)(=O)c1ccc(-c2ccc(Cl)cc2)cc1)P(=O)(O)O`: the pIC50 at Neutrophil collagenase is 9.09; against Interstitial collagenase, 7.11; at Matrilysin, 5.77; against Stromelysin-1 [1] it was 7.55; in assay [2], 8.06; at Collagenase 3 [3], 8.28. Moreover, the results for the pIC50 in [4] and in [5] were 7.33 and 7.68, respectively.

For `COc1ccc(CCc2ccc(S(=O)(=O)N[C@@H](C(C)C)P(=O)(O)O)cc2)cc1`, the pIC50 against Neutrophil collagenase was 6.96; at Matrilysin, 3.89; in assay [2], 6.10; against Collagenase 3 [3], 6.32; in [4] it was 4.40; in [5], 6.17. For the same compound, the inhibition at Stromelysin-1 [6] stood at 31%; in assay [7], 9%.

Consider `Cc1cccc(-c2ccc(S(=O)(=O)N[C@@H](C(C)C)P(=O)(O)O)cc2)c1`, for which the pIC50 against Neutrophil collagenase was 9.40; against Interstitial collagenase, 6.49; against Matrilysin it was 5.96; on Stromelysin-1 [1], 6.64; in [2], 7.62; against Collagenase 3 [3], 7.82. In addition, the results for the negative-log IC50 (pIC50) in [4] and in assay [5] were 7.59 and 7.19, respectively.

With `CC(C)[C@H](NS(=O)(=O)c1ccc(CCc2ccccc2)cc1)P(=O)(O)O`, the negative-log IC50 (pIC50) at Neutrophil collagenase was 6.59; at Matrilysin it was 4.30; in assay [2] it was 6.01; against Collagenase 3 [3], 6.09; in assay [4], 5.22; in assay [5] it was 5.15. In addition, the figures for the inhibition (against Stromelysin-1 [6]; in [7]) were 34% and 33%, respectively.

Turning to `CC(C)Oc1ccc(-c2ccc(S(=O)(=O)N[C@@H](C(C)C)P(=O)(O)O)cc2)cc1`, the pIC50 against Neutrophil collagenase is 8.82; on Interstitial collagenase it was 6.22; on Matrilysin, 5.70; at Stromelysin-1 [1], 7.44; in [2], 8.74; on Collagenase 3 [3] it was 8.38. For the same compound, the pIC50 in assay [4] was 6.89; in assay [5], 7.62.

For `COc1ccc(-c2ccc(S(=O)(=O)N[C@@H](C(C)C)P(=O)(O)O)cc2)cc1`, the pIC50 at Interstitial collagenase is 6.82; against Matrilysin, 6.34; against Stromelysin-1 [1], 7.28; in [2] it was 8.82; at Collagenase 3 [3], 8.59; in [4] it was 7.10. For the same compound, the pIC50 in [5] was 8.10.

Consider `CC(C)[C@H](NS(=O)(=O)c1ccc(-c2ccc(F)cc2)cc1)P(=O)(O)O`, for which the pIC50 is 8.96 at Neutrophil collagenase; 6.80 against Interstitial collagenase; 5.85 at Matrilysin; 6.82 against Stromelysin-1 [1]; 7.70 in [2]; 7.89 at Collagenase 3 [3]. Also, the pIC50 is 7.49 in assay [4] and 7.23 in assay [5].

As to `CCOc1ccc(-c2ccc(S(=O)(=O)N[C@@H](C(C)C)P(=O)(O)O)cc2)cc1`, the pIC50 was 9.43 at Neutrophil collagenase; 6.35 on Interstitial collagenase; 6.35 against Matrilysin; 7.92 against Stromelysin-1 [1]; 9.41 in [2]; 8.96 against Collagenase 3 [3]. Also, the pIC50 was 7.96 in assay [4] and 9.25 in [5].

For `CC(C)[C@H](NS(=O)(=O)c1ccc(-c2cccc(Cl)c2)cc1)P(=O)(O)O`, the pIC50 against Neutrophil collagenase is 8.89; against Interstitial collagenase it was 6.49; on Matrilysin it was 5.54; on Stromelysin-1 [1], 6.36; in assay [2], 7.52; at Collagenase 3 [3], 7.62. Also, the pIC50 in [4] was 7.12; in assay [5], 6.80.

On to `COc1ccc(-c2ccc(S(=O)(=O)N[C@H](C(C)C)P(=O)(O)O)cc2)cc1`, for which the inhibition was determined as 68% against Collagenase 3 [8]; 16% at Stromelysin-1 [6]; 5% in assay [7]; 17% in assay [9]; 63% in assay [10]; 40% in assay [11]. The pIC50 in assay [2] is 5.96.

As for `CC(C)[C@H](NS(=O)(=O)c1ccc(-c2cccc(F)c2)cc1)P(=O)(O)O`, the pIC50 at Neutrophil collagenase is 8.62; at Interstitial collagenase, 6.23; against Matrilysin, 4.70; against Stromelysin-1 [1], 5.92; in assay [2], 7.28; on Collagenase 3 [3] it was 7.20. For the same compound, the pIC50 in assay [4] is 6.74; in [5], 6.77.
